Compounds with a hit are over-represented: about 29% of the library has one in this group of screens.
CYP2C19 inhib: human CYP2C19 inhibition; CYP2C19 Supersomes, luciferin-H EGE luminescence, 30 min; AID 778; P33261; inhibition, % at 5 µM; 96,000 compounds, 21% hits;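 active = CYP2C19 inhibition above a set limit at 5 µM in the primary screen, cut at about 50% in these data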;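 also: plate controls were negative control wells for no effect and 2.5 mM tranylcypromine positive control for full effect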
Ecoli WT expand: growth inhibitors of E. coli BW25113 wild type. OD600 absorbance. growth inhibition, % at 100 µM. 98,000 compounds, 0.15% hits. AID 710;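 active = growth inhibition above about 50% at one test dose, limit read from the data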;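 also: growth measured after 20 h incubation at 37 °C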
CYP2C9 activ: increases human cytochrome P450 2C9 activity; activation factor at 5 µM; P11712; recombinant CYP2C9, luciferin-H conversion, luminescence; hits give high values; factor 1 = untreated enzyme, 0 = blocked; 96,000 compounds, 1.4% hits;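 active = activation factor of 2 or more for CYP2C9 at a 5 µM dose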;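 also: 0 = sulfaphenazole-blocked wells and 1 = vehicle-only wells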
Target sequence (P11712 whole entry, looked up): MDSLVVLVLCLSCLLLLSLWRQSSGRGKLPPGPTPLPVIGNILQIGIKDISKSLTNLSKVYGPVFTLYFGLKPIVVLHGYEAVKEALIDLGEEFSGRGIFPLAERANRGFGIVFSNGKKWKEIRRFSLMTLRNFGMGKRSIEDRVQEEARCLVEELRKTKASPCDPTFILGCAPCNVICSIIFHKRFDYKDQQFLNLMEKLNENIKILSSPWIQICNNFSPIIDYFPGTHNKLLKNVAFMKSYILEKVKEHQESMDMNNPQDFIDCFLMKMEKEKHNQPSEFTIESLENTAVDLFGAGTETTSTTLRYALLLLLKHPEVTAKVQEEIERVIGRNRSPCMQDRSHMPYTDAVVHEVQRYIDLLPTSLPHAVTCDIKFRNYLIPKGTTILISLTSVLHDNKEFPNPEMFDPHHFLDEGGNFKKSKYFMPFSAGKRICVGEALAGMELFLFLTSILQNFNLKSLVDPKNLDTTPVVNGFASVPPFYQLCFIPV
CYP2C19 act: activators of human cytochrome P450 2C19 | P33261 | recombinant CYP2C19, luciferin-H EGE luminescence; hits give high values; 0 = fully inhibited enzyme, 1 = untreated enzyme | activation factor at 5 µM | 96,000 tested, under 10 active | AID 1025;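 active = activation factor of at least 2 at 5 µM in the primary screen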;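 also: 0 = wells with 2.5 mM tranylcypromine and 1 = vehicle-only wells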
CYP2C9 inh: human CYP2C9 inhibition; CYP2C9 Supersomes, luciferin-H conversion, luminescence; P11712; 96,000 compounds, 20% hits; inhibition, % at 5 µM;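 active = blocking of liver enzyme CYP2C9 beyond about 50% at 5 µM, limit read from the data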
Ecoli tolC: growth inhibitors of E. coli BW25113 tolC mutant. OD615. growth inhibition, % at 10 µM (by protocol). 65,000 compounds, 2.2% hits;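 active = growth inhibition at or above a cutoff equal to the mean over every tested compound plus 3 SD, cut at about 60% in these data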;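 also: growth measured after 20 h incubation at 37 °C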
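Signal: optical density read at 615 nm; Assay system: E. coli ΔtolC::kan strain BW25113; Times: 20 h incubation with compound, 37 °C; Dosing: 10 µM final, single dose.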
Starred values were filed as active, the others as inactive; . = no result given.

SMILES | CYP2C19 inhib | Ecoli WT expand | CYP2C9 activ | CYP2C19 act | CYP2C9 inh | Ecoli tolC
CC(=O)OC1c2ccccc2C(=O)N1Cc1ccccc1 (stereo not drawn) | 51* | 23 | 1.2 | 0.5 | -17 | .
CC1=C(C(=O)OC2CCCCC2)C(c2ccc(C)o2)C2=C(CC(C)(C)CC2=O)N1 (stereo not drawn) | 12 | -3 | 0.6 | 0.9 | 39 | 8
N#Cc1nc(-c2ccco2)oc1N1CCN(c2cccc(Cl)c2)CC1 | 76* | -21 | 0.3 | 0.2 | 69* | 31
COc1ccc(NC(=O)CN(c2cccc(C(F)(F)F)c2)S(C)(=O)=O)cc1OC | 40 | -1 | 0.7 | 0.6 | 31 | .
CCc1nn(-c2ccccc2)c2c1-c1cc(OC)c(OC)cc1C1(N2)C(=O)Nc2ccccc21 (stereo not drawn) | 19 | 2 | 0.2 | 0.8 | 82* | .
Cc1ccc(NC(=O)CSc2nc3ccccc3c(=O)n2CCCN2CCCCC2)cc1C | 48 | 8 | 0.4 | 0.5 | 63* | .
CCOC(=O)C(C(=O)Nc1ccccc1C)C1CCCCC1 (stereo not drawn) | 35 | -4 | 0.8 | 0.6 | 24 | .
O=C1N=C(N2CCOCC2)S/C1=C1\C(=O)N(Cc2ccccc2)c2ccc(Br)cc21 | 30 | . | 0.4 | 0.7 | 62* | 11
CCCCNC(=O)COC(=O)c1cc(S(=O)(=O)N2CCCCCC2)ccc1OC | 55* | 0 | 0.5 | 0.4 | 48 | .
COc1cccc(C(=O)N2CCN(c3ncccn3)CC2)c1 | 70* | 0 | 0.7 | 0.3 | 32 | -11
Cc1ccc(-c2nnc(N(C)C(=O)c3ccncc3)s2)cn1 | 41 | 1 | 0.2 | 0.6 | 85* | -15
CCC1CCCCN1C(=O)CSc1nnc(-c2ccc(Cl)s2)o1 (stereo not drawn) | 95* | -5 | 0.5 | 0.1 | 46 | 39
Cc1ccc2nc(NC(=O)Cc3cccs3)sc2c1 | 24 | 5 | 0.7 | 0.8 | 28 | .
c1cn(CCCNc2ncnc3sc4c(c23)CCC4)cn1 | 100* | 5 | 0 | 0 | 97* | -7
CCOC(=O)N1CCN(C(=O)c2oc(=O)c3ccccc3c2-c2ccc(C)cc2)CC1 | 60* | -1 | 0.4 | 0.4 | 59* | 11
c1cn(CC2(Cn3ccnc3)COC2)cn1 | -14 | 5 | 1 | 1.1 | -3 | -14
O=C(Nc1nc(-c2nc3ccccc3s2)cs1)c1ccco1 | . | -8 | . | . | . | 5
COc1cc(NC(=O)C2CC(=O)NC3=C2C(=O)CCC3)c(OC)cc1Cl (stereo not drawn) | 17 | 6 | 0.8 | 0.8 | 19 | .
CC(=O)c1c(OCC(=O)O)ccc2c(C)cc(=O)oc12 | -24 | -2 | 1.2 | 1.2 | -21 | 5
CCS(=O)(=O)C(=C1NCCO1)S(=O)(=O)CC | -9 | -5 | 1.1 | 1.1 | -14 | 10
CC(C)(C)c1nnc2sc(SCC(=O)c3ccccc3)nn2c1=O | 36 | -2 | 0.1 | 0.6 | 88* | 4
Cc1ccccc1NC(=O)/C=C/c1cccc(C(F)(F)F)c1 | 5 | -2 | 2.2* | 0.9 | -122 | .
c1ccc(CN2CCN(c3nc4ccccc4c4ccccc34)CC2)cc1 | 28 | -1 | 0.1 | 0.7 | 92* | .
C=CCn1c(=O)c2c(nc3n2CCS3)n(C)c1=O | -4 | -1 | 1 | 1 | 0 | -25
COc1ccccc1CC(=O)Nc1ccc(OC)c(OC)c1 | 29 | 2 | 1.2 | 0.7 | -18 | -2
SMILES | CYP2C19 inhib | Ecoli WT expand | CYP2C9 activ | CYP2C19 act | CYP2C9 inh | Ecoli tolC
Cc1c(Cl)cccc1-n1ccnc1SCC(=O)O | 7 | -4 | 0.3 | 0.9 | 67* | -4
O=C(Cn1cc2c(n1)CCCCC2)NCc1cccs1 | . | . | . | . | . | -1
C1=C(c2ccccc2)N2CCN=C2S1 | 2 | 6 | 0.9 | 1 | 7 | .
CC1=C(C(=O)Nc2ccccc2)C(c2ccncc2)C(C#N)=C(SCC(=O)NC(C)C)N1 (stereo not drawn) | 78* | 8 | 0.4 | 0.2 | 65* | 5
Cn1c(Cn2nnc3ccccc32)nnc1SCC(=O)N1CCc2ccccc21 | -7 | -8 | 1 | 1.1 | -4 | 0
O=C(NCc1n[nH]c(=S)n1-c1ccc(F)cc1)c1ccco1 | 20 | -8 | 1.1 | 0.8 | -7 | -12
CCc1nc(SCC(=O)N2c3ccccc3Sc3ccccc32)c2ccccc2n1 | 0 | 2 | 0.5 | 1 | 53* | .
O=C(CCSc1nnc2ccc3ccccc3n12)Nc1ccc(F)cc1 | 31 | -7 | 2.1* | 0.7 | -113 | .
Cc1ccc(C(C(=O)NC2CCCCC2)N(CCC(C)C)C(=O)CNC(=O)c2ccco2)o1 (stereo not drawn) | 53* | -11 | 0.7 | 0.5 | 34 | 15
CCN(CC)C(=O)c1c(NC(=O)c2ccccc2)sc(C)c1C | 73* | -6 | 0.8 | 0.3 | 24 | .
CCOC(=O)CNC(=O)Nc1nnc(-c2ccc(OCC)cc2)o1 | -4 | -9 | 1.2 | 1 | -17 | 5
Cc1ccc(-n2nnc3c(=O)n(Cc4cc(C)ccc4C)cnc32)cc1 | . | . | . | . | . | -5
CCn1cc(SCC(N)=O)c2ccccc21 | -18 | 1 | 1.7 | 1.2 | -69 | -4
Cc1ccc(O)c(C(=O)c2cc(C#N)c(=O)n(-c3c(C)n(C)n(-c4ccccc4)c3=O)c2)c1 | -2 | -2 | 0.8 | 1 | 19 | .
CCn1cc(C(=O)O)c(=O)c2cc(OC)ccc21 | -22 | 32 | 1.1 | 1.2 | -10 | 97*
Cc1ccccc1NC(=O)CSc1nc2ccccc2o1 | 59* | -5 | 0.9 | 0.4 | 10 | .
O=C(OCc1ccccc1Cl)c1ccccc1C(=O)c1ccccc1 | 67* | 1 | 0.6 | 0.3 | 39 | .
Cc1c(S(=O)(=O)N2CCOCC2)c(=O)n(C)c(=O)n1C | 10 | 3 | 1 | 0.9 | 1 | .
O=C(O)c1cccc(C(=O)Nc2cccc(NC(=O)C3CCCO3)c2)c1 (stereo not drawn) | 62* | -4 | 0.7 | 0.4 | 29 | -9
Cc1ccc(-n2c(C)cc(C(=O)CSc3nncs3)c2C)cc1 | 100* | -19 | 0.1 | 0 | 90* | 39
Cc1ccc(C)c(N2CCN(C(=O)c3cc4ccccn4n3)CC2)c1 | 25 | 9 | 0.7 | 0.8 | 29 | 47
O=C(COC(=O)c1ccc(Br)o1)Nc1cccc(S(=O)(=O)N2CCCCCC2)c1 | 96* | -16 | 0.1 | 0 | 92* | .
CCCN(CC1CC1)C(=O)CSc1nnc(-c2cc(-c3cccs3)nc3ccccc23)o1 | 0 | -18 | 0.4 | 1 | 55* | .
CS(=O)c1ccccc1COC(=O)Nc1ccc(Cl)cc1 (stereo not drawn) | 95* | 11 | 0.5 | 0.1 | 46 | .
COc1ccc2ccccc2c1C1CC(=O)N2CN(Cc3ccco3)CSC2=C1C#N (stereo not drawn) | 55* | 19 | 0.1 | 0.4 | 86* | -17

Screening results from PubChem BioAssay.
